Activity calls are given as the source filed them.
Tests used:
Type in all cases: functional, organism-based
Details in all cases: dose 1-10 µM
[1] = tested on: Influenza A virus; assay: Antiviral activity against oseltamivir resistant Influenza A virus A/1690/19 (H1N1) infected in MDCK cells assessed as reduction in plaque number at 1 to 10 uM pre-infected with cell for 1 hrs followed by compound addition and measured after 72 hrs by plaque reduction assay
Outline: (§1)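 Confluent MDCK monolayers were inoculated at 37 °C for 1 h with virus suspension, either alone or with serial half-log sample dilutions (1, 3.16, 10), in duplicate. The inoculum was aspirated and replaced with serum-free test medium containing 2 µg/mL trypsin, 0.4% agar and the same sample concentrations. Plaques were counted and IC50 was derived by a four-parameter logistic fit (n = 3).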

[2] = tested on: Influenza A virus; assay: Antiviral activity against oseltamivir resistant Influenza A virus A/1519/19 (H1N1) infected in MDCK cells assessed as reduction in plaque number at 1 to 10 uM pre-infected with cell for 1 hrs followed by compound addition and measured after 72 hrs by plaque reduction assay; outline: as §1
[3] = tested on: Influenza A virus; assay: Antiviral activity against oseltamivir resistant Influenza A virus A/2588/19 (H3N2) infected in MDCK cells assessed as reduction in plaque number at 1 to 10 uM pre-infected with cell for 1 hrs followed by compound addition and measured after 72 hrs by plaque reduction assay; outline: as §1
[4] = tested on: Influenza B virus; assay: Antiviral activity against oseltamivir resistant Influenza B virus B/2791/18 (Victoria) infected in MDCK cells assessed as reduction in plaque number at 1 to 10 uM pre-infected with cell for 1 hrs followed by compound addition and measured after 72 hrs by plaque reduction assay; outline: as §1
[5] = tested on: Influenza B virus; assay: Antiviral activity against oseltamivir resistant Influenza B virus B/3449/18 (Yamagata) infected in MDCK cells assessed as reduction in plaque number at 1 to 10 uM pre-infected with cell for 1 hrs followed by compound addition and measured after 72 hrs by plaque reduction assay; outline: as §1

Measured: Activity

CC(C)=CCCC1=C[C@H](c2c(O)cc3c(c2O)C(=O)C[C@@H](c2ccc(O)cc2O)O3)[C@@H](C(=O)c2ccc(O)cc2O)[C@H](c2ccc(O)cc2O)C1
active: [1] | [2] | [3] | [4] | [5]

CC(C)=CC[C@]12Oc3cc(O)c([C@H]4C=C(C)C[C@H](c5ccc(O)cc5O)[C@H]4C(=O)c4ccc(O)cc4O)c(O)c3C(=O)[C@@]1(O)Oc1cc(O)ccc12 [SANGGENON C]
active: [1] | [2] | [3] | [4] | [5]
